Screens: PubChem, several laboratories
CHOP UPR activ = activators of apoptotic arm of unfolded protein response (CHOP). 0.34% of 330,000 active. CHO-CHOP luciferase reporter, UPR activation, luminescence; percent of tunicamycin response over DMSO baseline. activation, % at 10 µM;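 active = at 10 µM dose, activation of 40% or more, normalized to positive control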;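 also: 100% = tunicamycin at 10 µg/mL and 0% = DMSO alone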
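System: CHO CHOP reporter cells. Amount: 500 cells per well. Buffer or medium: F12 medium, 10% FBS. Compound dosing: one dose, 10 µM in 0.5% DMSO. Incubation: 6 h compound exposure at 37 °C after overnight seeding. Technique: Steady-Glo luciferase luminescence. Benchmarks: tunicamycin and DMSO controls.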
UPR XBP1 act = activators of adaptive arm of unfolded protein response (XBP1). CHO-XBP1 luciferase reporter, IRE1-XBP1 UPR activation, luminescence; percent of tunicamycin response, DMSO as zero. activation, % at 20 µM. AID 463104. 0.33% of 330,000 active;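 active = versus positive control, 20 µM dose yields 30% or more activation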;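 also: 100% = tunicamycin at 10 µg/mL and 0% = DMSO only wells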
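Material: CHO cell line with stable XBP1 luciferase reporter; schedule: 16-18 h cell attachment at 37 °C, then 6 h compound exposure; signal: glow luminescence from Steady-Glo reagent; medium: serum-containing F12 medium, 10% FBS; benchmarks: tunicamycin 10 µg/mL and vehicle-only wells; read-out: percent activation relative to tunicamycin reference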
697 NFkB inh = inhibitors of the PMA/ionomycin-induced NF-kB reporter in 697 B cells. inhibition, % at 4 µM. 697 B-cell NF-kB luciferase reporter, 16 h. 0.33% of 330,000 active; in the data active = inhibition above about 35%
Jurkat NFkB inh = lowers PMA/ionomycin-induced NF-kB signal in Jurkat cells; inhibition, % at 4 µM; PMA/ionomycin-induced NF-kB luciferase reporter, luminescence; 0.53% of 330,000 active; in the data active = inhibition above about 50%
CHOP inhibitor = blocks CHOP induction under ER stress | CHO-K1 CHOP-promoter luciferase, tunicamycin-induced, 15-18 h | 3.8% of 220,000 active | inhibition, % at 10 µM;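 active = compounds that reduced the stress-induced luciferase reporter signal by more than about 70% of percent inhibition, limit read from the data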;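 also: 0% = tunicamycin plus vehicle and 100% = wells without tunicamycin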
* = called active by the depositor; nt = no result given. The sample as a whole holds a higher share of hits than the screen did.

SMILES	CHOP UPR activ	UPR XBP1 act	697 NFkB inh	Jurkat NFkB inh	CHOP inhibitor
CCCCCCc1cc2cc(S(=O)(=O)c3ccc(F)c(Cl)c3)c(=O)oc2cc1O	0	2	-19	27	91*
O=C(CCc1nnc(Cc2cccc(C(F)(F)F)c2)o1)NC1CC1	2	0	-2	5	78*
CCC(C(=O)Nc1ccccc1OC)n1c(C(=O)OC)cc2ccsc21 (centres undefined)	-2	-6	2	-6	81*
O=C(NNC(=O)c1cccc(S(=O)(=O)N2CCc3ccccc32)c1)c1ccccc1	nt	nt	nt	nt	73*
CCOc1cc2c(C#N)c(N3CCCC3)nc(N)c2c(N)n1	1	3	5	-7	nt
N=c1c2c(-c3ccccc3)c(-c3ccccc3)n(Cc3ccco3)c2ncn1Cc1ccccc1	35	28	-1	25	85*
CS(=O)(=O)c1cc([N+](=O)[O-])c(Sc2nc3ccccc3[nH]2)c([N+](=O)[O-])c1	-6	-5	-14	-8	80*
C=CCOc1nc2c(c(=O)n(C)c(=O)n2C)n1Cc1c(Cl)cccc1Cl	-2	4	-80	-1	86*
COc1ccccc1C(=O)NC(=S)/C=C1/N(C)c2ccccc2C1(C)C	5	1	-10	26	73*
CCn1c(C)nc2cc(C(=O)OC(C(F)(F)C(F)F)C(F)(F)C(F)F)ccc21	12	4	-21	-11	74*
Cc1ccc(-n2nnnc2SCC(=O)Nc2sc(C)c(C)c2C#N)cc1C	-2	3	-2	-13	83*
CCCC1=C(C(=O)OCC)C(c2cccs2)n2ncnc2N1 (centres undefined)	5	-2	-19	-8	5
Oc1ccc(C2=NNC(c3ccc(O)cc3)=NN2)cc1	2	-3	-2	7	nt
S=c1[nH]nc(-c2ccncc2)n1/N=C/c1cn(-c2ccccc2)nc1-c1ccccc1	5	10	-18	3	-41
CC(C)Oc1ccc(/C=N/NC(=O)C2CCCN2S(=O)(=O)c2ccc(Cl)cc2)cc1 (centres undefined)	1	-1	7	-11	79*
COc1cccc(C(=O)Nc2cccc3ccccc23)c1	2	-5	-3	5	nt
CCc1cc2c(=O)c(-c3cnn(-c4ccccc4)c3)c(C)oc2cc1OCC(=O)Nc1ccc(F)c(F)c1	12	-1	5	-9	86*
Cc1cc(C)cc(NC(=O)Nc2ccc(Cl)cn2)c1	0	2	1	-17	18
CN1CCN(CCP(=O)(c2ccccc2)c2ccccc2)CC1	-3	-3	-6	6	73*
O=c1onc(-c2ccccc2Cl)n1-c1ccccc1Cl	2	-2	2	2	nt
CC1CC(C)CN(CC(O)COCc2ccccc2)C1 (centres undefined)	2	-4	11	0	nt
Cc1cc(C)cc(NC(=O)COC(=O)CCn2c(C)csc2=O)c1	-3	-3	2	-10	nt
CC(C)CN(C(=O)COC(=O)C1=COCCO1)c1c(N)n(Cc2ccccc2)c(=O)[nH]c1=O	1	-1	-9	1	nt
COc1ccc(NC(=O)[C@H](Cc2c[nH]c3ccccc23)NC(=O)[C@@H]2Cc3ccccc3CN2)cc1	1	0	-238	-36	nt
CCn1c(C)nc2cc(C(=O)NNC(=O)c3ccc(C)cc3)ccc21	2	-1	-58	-69	nt
SMILES	CHOP UPR activ	UPR XBP1 act	697 NFkB inh	Jurkat NFkB inh	CHOP inhibitor
Cc1cccc(OCCCC(=O)Nc2ccc(Br)cc2)c1	-2	0	15	20	84*
CCN(CC(O)Cn1c2ccccc2c2ccccc21)S(=O)(=O)c1ccc(F)cc1 (centres undefined)	0	-1	16	7	70*
CC(C)(C)c1cc[n+](C2=C([O-])c3ccccc3C(=O)/C2=N\S(=O)(=O)c2cccs2)cc1	5	-8	-7	29	81*
CC(C)CCOc1ccc(Cl)cc1CN1CCOCC1	1	2	-39	-20	83*
Cc1cccc(C(=O)Nc2ccccc2SCC(=O)Nc2ccc(C)c(Cl)c2)c1	0	-3	-26	-24	73*
O=S(=O)(Nc1ccccc1N1CCOCC1)c1c(F)cc(F)cc1Br	0	-2	8	-2	nt
Fc1ccccc1-c1nc2c(s1)CCc1onc(-c3ccc(Br)cc3)c1-2	1	2	19	16	nt
Cc1cccc(CSc2ncnc3ccccc23)c1	3	-1	2	-30	73*
CCc1ccc(C(=O)CSc2nc(C)cc(=O)[nH]2)cc1	1	4	-2	-2	-14
O=C(NC1CCCCC1)c1ccc([N+](=O)[O-])o1	11	-3	-7	13	nt
CCOc1ccc(-c2nnc(-c3cccs3)o2)cc1OCC	4	15	-58	-68	-21
CC1CC2OC(=O)C3(C)CCCC(C)(C23)C1(O)CCc1ccoc1 (centres undefined)	2	2	3	-8	14
Cc1ccc(CNC(=O)c2ccc3nc4[nH]c5ccccc5c4nc3c2)cc1	nt	nt	nt	nt	94*
CCCC#Cc1ccc2c(c1)COc1c3ccccc3nn1-2	3	3	-197	-125	nt
CC1(C)CC2CC(C)(CN2C(=O)c2cc(-c3ccccc3O)on2)C1 (centres undefined)	3	1	13	19	76*
O=C(CCNS(=O)(=O)c1ccc2[nH]c(=O)oc2c1)Nc1ccccc1	-2	-7	-11	0	nt
Cc1cccc(OCC(=O)NCCNC(=O)c2ccccn2)c1	0	0	13	13	nt
COc1cc(CN2CCN(CC3CC3)CC2CCO)cc(OC)c1 (centres undefined)	-1	-4	13	-4	nt
O=C(Cn1cc2c(n1)CCCC2)Nc1cc(-c2cccc(Cl)c2)no1	0	4	-22	-5	95*
CCCNc1cc(=S)nc(N)[nH]1	-1	0	9	10	1
